Source: article PMC3667888 (Channels, 2013)
Where a chain is given by its changes, count along the chain named.

How the values were obtained:
Assay type in all cases: cell-based
[1] = target: T1, Kv4.2 G314F mutant channels (co-injected with KChIP1b) (Rattus norvegicus, UniProt Q63881, G314F); assay: Two-electrode voltage clamp, G314F mutant Kv4.2/KChIP1b in Xenopus oocytes; conditions: read-out: inhibition of the peak K+ current
T1 sequence (Q63881 1-630 G314F): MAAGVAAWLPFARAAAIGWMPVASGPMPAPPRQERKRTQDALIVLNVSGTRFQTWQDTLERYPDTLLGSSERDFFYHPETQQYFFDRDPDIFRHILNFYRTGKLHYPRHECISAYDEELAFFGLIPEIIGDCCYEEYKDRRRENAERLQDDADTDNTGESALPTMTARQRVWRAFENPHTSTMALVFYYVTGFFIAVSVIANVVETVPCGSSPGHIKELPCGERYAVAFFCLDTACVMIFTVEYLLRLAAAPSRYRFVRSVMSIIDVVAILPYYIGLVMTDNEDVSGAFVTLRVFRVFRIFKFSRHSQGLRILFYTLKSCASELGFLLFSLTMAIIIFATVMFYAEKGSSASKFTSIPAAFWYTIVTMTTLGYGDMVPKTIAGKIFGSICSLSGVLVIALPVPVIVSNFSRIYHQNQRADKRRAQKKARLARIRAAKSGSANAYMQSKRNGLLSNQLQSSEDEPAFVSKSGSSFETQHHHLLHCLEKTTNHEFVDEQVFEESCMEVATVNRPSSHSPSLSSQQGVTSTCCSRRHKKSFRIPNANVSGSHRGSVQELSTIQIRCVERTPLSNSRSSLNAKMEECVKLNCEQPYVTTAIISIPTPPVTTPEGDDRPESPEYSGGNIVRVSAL
In short: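 Rat Kv4.2 (WT or QuikChange mutant) RNA co-injected equimolar with KChIP1b, 5–10 ng/oocyte, into Xenopus oocytes held 1–5 d at 17–19 °C. Two-electrode voltage clamp at room temperature in perfused Na/K methanesulfonate HEPES saline, pH 7.4–7.5, with P/−4 or P/−6 leak subtraction. Peak current at +40 mV (from −90 mV) after 10 min of 10 μM AA is expressed relative to pre-AA current. Mean ± SE, n = cells.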

[2] = target: T2, Kv4.2 V261F/K318Q double mutant channels (co-injected with KChIP1b) (Rattus norvegicus, UniProt Q63881, K318Q/V261F)
T2 sequence (Q63881 1-630 V261F/K318Q): T1 sequence (Q63881 1-630 G314F) with V261F, F314G, K318Q
In short: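 Xenopus oocytes co-expressing rat Kv4.2 (WT or mutant) with equimolar KChIP1b were recorded by two-electrode voltage clamp at room temperature. Peak conductance was calculated as G = I/(Vm − Vh), with Vh = −100 mV, and normalized to each cell's Gmax. It was plotted against step potential without and with 10 μM AA and fit to a first-order Boltzmann function to give V1/2 and slope.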

[3] = target: T3, Kv4.2 R311Q mutant channels (co-injected with KChIP1b) (Rattus norvegicus, UniProt Q63881, R311Q); assay: Two-electrode voltage clamp, R311Q mutant Kv4.2/KChIP1b in Xenopus oocytes; conditions: 10 µM AA, 10 min
T3 sequence (Q63881 1-630 R311Q): T1 sequence (Q63881 1-630 G314F) with R311Q, F314G

## CCCCC/C=C\C/C=C\C/C=C\C/C=C\CCCC(=O)O [AA, arachidonic acid]
[1]
  inhibition at 10 µM: 22%
[2]; 10 µM AA
  V1/2 of conductance-voltage curve with AA: −19.1 mV
  slope factor (k) of Boltzmann fit with AA: 8.4
[2]; fitted Kd for AA inhibition of peak current, Hill equation, nH = 1, +40 mV
  Kd: 45.7 µM
[3]
  inhibition of peak K+ current by AA, effect of mutation: did not significantly disrupt the inhibitory effects of AA
